Source: ChEMBL document CHEMBL4689842, “EUbOPEN Chemogenomics Library wave 1” (2021)
“And” between values parts separate entries of the source, which are not always exact repeats. Equal entries are not always repeated.

Test system: Fibroblast
Test: Multiplex assay against human fibroblast
Type: toxicity, cell-based
Outline: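 With compound added, live cells were imaged on a CQ1 microscope at 37°C and 5% CO2; staining with Hoechst33342, BioTracker Green Microtubule Cytoskeleton Dye, MitoTracker Red and Annexin V Alexa Fluor 680 had been done at seeding. The CellPathfinder machine-learning gating scheme split cells into Hoechst high-intensity objects or normal cells, normal cells into healthy, pyknosed or fragmented nuclei, and pyknosed cells into mitotic or apoptotic. The tubulin, mitochondrial-mass and membrane-permeability phenotypes are per cents of healthy-nucleus cells.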

[1] = 12 h, 10 µM, compound concentration 10 uM, replicate 1
[2] = 12 h, 10 µM, compound concentration 10 uM, replicate 2
[3] = 24 h, 10 µM, compound concentration 10 uM, replicate 1
[4] = 24 h, 10 µM, compound concentration 10 uM, replicate 2
[5] = 12 h, 1 µM, compound concentration 1 uM, replicate 1
[6] = 12 h, 1 µM, compound concentration 1 uM, replicate 2
[7] = 24 h, 1 µM, compound concentration 1 uM, replicate 1
[8] = 24 h, 1 µM, compound concentration 1 uM, replicate 2

## CCN(CC)S(=O)(=O)Nc1cccc(-c2ccc3c(NC(=O)C4CC4)n[nH]c3c2)c1
[1]
  Population Apoptotic (%): 81%
  Population Fragmented Nuclei (%): 23% and 19%
  Population Healthy Nuclei (%): 64% and 56%
  Population Hoechst High Intensity Objects (%): 13% and 11%
  Population Membrane Permeable-Phenotype (%): 9% and 5%
  Population Mitochondria Different-Phenotype (%): 2% and 6%
  Population Mitotic Cells (%): 18%
  Population Normal (%): 86% and 88%
  Population Pyknosed Nuclei (%): 11% and 23%
  Population Tubulin-Different-Phenotype (%): 5% and 7%
  Total Cell Count: 220 and 309
[2]
  Population Apoptotic (%): 66% and 40%
  Population Fragmented Nuclei (%): 72% and 55%
  Population Healthy Nuclei (%): 17% and 34%
  Population Hoechst High Intensity Objects (%): 48% and 35%
  Population Membrane Permeable-Phenotype (%): 20% and 11%
  Population Mitotic Cells (%): 33% and 60%
  Population Normal (%): 51% and 65%
  Population Pyknosed Nuclei (%): 10% and 9%
  Population Tubulin-Different-Phenotype (%): 20% and 11%
  Total Cell Count: 56 and 80
[3]
  Population Apoptotic (%): 77% and 62%
  Population Fragmented Nuclei (%): 22% and 19%
  Population Healthy Nuclei (%): 66% and 62%
  Population Hoechst High Intensity Objects (%): 13% and 11%
  Population Membrane Permeable-Phenotype (%): 6% and 4%
  Population Mitochondria Different-Phenotype (%): 0% and 8%
  Population Mitotic Cells (%): 22% and 38%
  Population Normal (%): 86% and 88%
  Population Pyknosed Nuclei (%): 10% and 18%
  Population Tubulin-Different-Phenotype (%): 0% and 11%
  Total Cell Count: 238 and 311
[4]
  Population Fragmented Nuclei (%): 51% and 63%
  Population Healthy Nuclei (%): 35% and 23%
  Population Hoechst High Intensity Objects (%): 31% and 42%
  Population Membrane Permeable-Phenotype (%): 10% and 28%
  Population Normal (%): 68% and 57%
  Population Pyknosed Nuclei (%): 12% and 13%
  Total Cell Count: 79 and 52

## Cn1nc(C(F)(F)F)cc1-c1cnc(N2CCc3cc(S(=O)(=O)Nc4c(F)cc(Cl)cc4F)cc(N4CCCC4=O)c32)nc1 [TP-020]
[5]
  Population Apoptotic (%): 69%
  Population Fragmented Nuclei (%): 20%
  Population Healthy Nuclei (%): 59%
  Population Hoechst High Intensity Objects (%): 13%
  Population Membrane Permeable-Phenotype (%): 35%
  Population Mitochondria Different-Phenotype (%): 4%
  Population Mitotic Cells (%): 30%
  Population Normal (%): 86%
  Population Pyknosed Nuclei (%): 20%
  Population Tubulin-Different-Phenotype (%): 58%
  Total Cell Count: 241
[6]
  Population Apoptotic (%): 42%
  Population Fragmented Nuclei (%): 56%
  Population Healthy Nuclei (%): 26%
  Population Hoechst High Intensity Objects (%): 34%
  Population Membrane Permeable-Phenotype (%): 45%
  Population Mitochondria Different-Phenotype (%): 18%
  Population Mitotic Cells (%): 57%
  Population Normal (%): 65%
  Population Pyknosed Nuclei (%): 17%
  Population Tubulin-Different-Phenotype (%): 72%
  Total Cell Count: 63
[1]
  Population Apoptotic (%): 65%
  Population Fragmented Nuclei (%): 30%
  Population Healthy Nuclei (%): 57%
  Population Hoechst High Intensity Objects (%): 7%
  Population Membrane Permeable-Phenotype (%): 13%
  Population Mitochondria Different-Phenotype (%): 1%
  Population Mitotic Cells (%): 35%
  Population Normal (%): 92%
  Population Pyknosed Nuclei (%): 11%
  Population Tubulin-Different-Phenotype (%): 3%
  Total Cell Count: 192
[2]
  Population Apoptotic (%): 33%
  Population Fragmented Nuclei (%): 62%
  Population Healthy Nuclei (%): 28%
  Population Hoechst High Intensity Objects (%): 41%
  Population Membrane Permeable-Phenotype (%): 10%
  Population Mitochondria Different-Phenotype (%): 0%
  Population Mitotic Cells (%): 66%
  Population Normal (%): 58%
  Population Pyknosed Nuclei (%): 8%
  Population Tubulin-Different-Phenotype (%): 10%
  Total Cell Count: 60
[7]
  Population Apoptotic (%): 51%
  Population Fragmented Nuclei (%): 19%
  Population Healthy Nuclei (%): 57%
  Population Hoechst High Intensity Objects (%): 9%
  Population Membrane Permeable-Phenotype (%): 25%
  Population Mitochondria Different-Phenotype (%): 4%
  Population Mitotic Cells (%): 48%
  Population Normal (%): 90%
  Population Pyknosed Nuclei (%): 23%
  Population Tubulin-Different-Phenotype (%): 55%
  Total Cell Count: 246
[8]
  Population Apoptotic (%): 57%
  Population Fragmented Nuclei (%): 57%
  Population Healthy Nuclei (%): 26%
  Population Hoechst High Intensity Objects (%): 36%
  Population Membrane Permeable-Phenotype (%): 18%
  Population Mitochondria Different-Phenotype (%): 27%
  Population Mitotic Cells (%): 42%
  Population Normal (%): 63%
  Population Pyknosed Nuclei (%): 16%
  Population Tubulin-Different-Phenotype (%): 27%
  Total Cell Count: 66
[3]
  Population Apoptotic (%): 42%
  Population Fragmented Nuclei (%): 22%
  Population Healthy Nuclei (%): 66%
  Population Hoechst High Intensity Objects (%): 10%
  Population Membrane Permeable-Phenotype (%): 7%
  Population Mitochondria Different-Phenotype (%): 1%
  Population Mitotic Cells (%): 57%
  Population Normal (%): 89%
  Population Tubulin-Different-Phenotype (%): 2%
  Total Cell Count: 188
[4]
  Population Apoptotic (%): 50%
  Population Fragmented Nuclei (%): 52%
  Population Healthy Nuclei (%): 35%
  Population Hoechst High Intensity Objects (%): 38%
  Population Membrane Permeable-Phenotype (%): 8%
  Population Mitochondria Different-Phenotype (%): 0%
  Population Mitotic Cells (%): 50%
  Population Normal (%): 61%
  Population Pyknosed Nuclei (%): 11%
  Population Tubulin-Different-Phenotype (%): 25%
  Total Cell Count: 55

## O=C(Nc1cccnn1)N1CCC(=Cc2cccc(Oc3ccc(C(F)(F)F)cn3)c2)CC1
[5]
  Population Apoptotic (%): 59%
  Population Fragmented Nuclei (%): 24%
  Population Healthy Nuclei (%): 56%
  Population Hoechst High Intensity Objects (%): 10%
  Population Membrane Permeable-Phenotype (%): 20%
  Population Mitochondria Different-Phenotype (%): 10%
  Population Normal (%): 89%
  Population Pyknosed Nuclei (%): 18%
  Population Tubulin-Different-Phenotype (%): 28%
  Total Cell Count: 217
[6]
  Population Apoptotic (%): 60%
  Population Fragmented Nuclei (%): 71%
  Population Healthy Nuclei (%): 17%
  Population Hoechst High Intensity Objects (%): 44%
  Population Membrane Permeable-Phenotype (%): 25%
  Population Mitochondria Different-Phenotype (%): 0%
  Population Mitotic Cells (%): 40%
  Population Normal (%): 55%
  Population Pyknosed Nuclei (%): 10%
  Population Tubulin-Different-Phenotype (%): 25%
  Total Cell Count: 83
[1]
  Population Apoptotic (%): 73%
  Population Fragmented Nuclei (%): 34%
  Population Healthy Nuclei (%): 52%
  Population Hoechst High Intensity Objects (%): 14%
  Population Membrane Permeable-Phenotype (%): 6%
  Population Mitochondria Different-Phenotype (%): 5%
  Population Mitotic Cells (%): 26%
  Population Normal (%): 85%
  Population Pyknosed Nuclei (%): 13%
  Population Tubulin-Different-Phenotype (%): 7%
  Total Cell Count: 170
[2]
  Population Apoptotic (%): 25%
  Population Fragmented Nuclei (%): 50%
  Population Healthy Nuclei (%): 37%
  Population Hoechst High Intensity Objects (%): 24%
  Population Membrane Permeable-Phenotype (%): 12%
  Population Mitochondria Different-Phenotype (%): 12%
  Population Mitotic Cells (%): 75%
  Population Normal (%): 75%
  Population Pyknosed Nuclei (%): 12%
  Population Tubulin-Different-Phenotype (%): 4%
  Total Cell Count: 85
[7]
  Population Apoptotic (%): 72%
  Population Fragmented Nuclei (%): 28%
  Population Healthy Nuclei (%): 58%
  Population Hoechst High Intensity Objects (%): 6%
  Population Membrane Permeable-Phenotype (%): 9%
  Population Mitochondria Different-Phenotype (%): 12%
  Population Mitotic Cells (%): 27%
  Population Normal (%): 93%
  Population Pyknosed Nuclei (%): 13%
  Population Tubulin-Different-Phenotype (%): 27%
  Total Cell Count: 238
[8]
  Population Apoptotic (%): 60%
  Population Fragmented Nuclei (%): 60%
  Population Healthy Nuclei (%): 28%
  Population Hoechst High Intensity Objects (%): 42%
  Population Membrane Permeable-Phenotype (%): 23%
  Population Mitochondria Different-Phenotype (%): 23%
  Population Mitotic Cells (%): 40%
  Population Normal (%): 57%
  Population Pyknosed Nuclei (%): 11%
  Population Tubulin-Different-Phenotype (%): 38%
  Total Cell Count: 78
[3]
  Population Apoptotic (%): 65%
  Population Fragmented Nuclei (%): 28%
  Population Healthy Nuclei (%): 57%
  Population Hoechst High Intensity Objects (%): 18%
  Population Membrane Permeable-Phenotype (%): 1%
  Population Mitochondria Different-Phenotype (%): 2%
  Population Mitotic Cells (%): 35%
  Population Normal (%): 81%
  Population Pyknosed Nuclei (%): 13%
  Population Tubulin-Different-Phenotype (%): 2%
  Total Cell Count: 179
[4]
  Population Apoptotic (%): 33%
  Population Fragmented Nuclei (%): 51%
  Population Healthy Nuclei (%): 38%
  Population Hoechst High Intensity Objects (%): 23%
  Population Membrane Permeable-Phenotype (%): 12%
  Population Mitochondria Different-Phenotype (%): 8%
  Population Mitotic Cells (%): 66%
  Population Normal (%): 76%
  Population Pyknosed Nuclei (%): 9%
  Population Tubulin-Different-Phenotype (%): 20%
  Total Cell Count: 81
